The results in this text go back to PubChem BioAssay AID635 (SRMLSC, 2007).

A value given as a limit tells only on which side of the number the result lay.

The experiment concerns E. coli BW25113 growth inhibition, OD615. Put plainly: growth inhibition of wild-type E. coli BW25113 pool, dose response, OD615 (AID 635). The conditions noted are these: pooled mutant strains. The method in brief: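 times: 20 h, 37 °C growth with compound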
Take `CCn1cc(C(=O)O)c(=O)c2cc(F)c(N3CCN(C(=O)Nc4ccccc4)CC3)cc21`: the 50% inhibitory concentration (IC50) – broadly, the concentration that inhibits the measured activity by half – is 4.05 µM.
Under `COc1ccc(OCC(O)CNc2ccc(Br)cc2)cc1` (centres undefined) stands 102 µM.
Turning to `CO[C@@]1(NC(=O)Cc2cccs2)C(=O)N2C(C(=O)O)=C(COC(N)=O)CS[C@@H]21`, the IC50 is 9.78 µM.
Under `CC(=O)c1c(C)n([O-])c2ccccc2[n+]1=O` stands 48.6 µM.
On to `COc1c(N2CCNC(C)C2)c(F)cc2c(=O)c(C(=O)O)cn(C3CC3)c12` (centres undefined), for which the IC50 was under 0.195 µM.
With `O=S1(=O)Nc2c(ccc3cccnc23)-c2ccccc21`, the IC50 was 20.3 µM.
Under `Oc1c(CN2CCCCC2)cc(Br)c2cccnc12` stands 37.5 µM; under `CN(C)[C@@H]1C(=O)C(C(N)=O)=C(O)[C@@]2(O)C(=O)C3=C(O)c4c(O)ccc(Cl)c4[C@@H](O)[C@H]3C[C@@H]12`, 0.579 µM; under `CCCCOc1ccc(NC2=NC3(CCCCC3)N=C(N)N2)cc1`, 41 µM.
Under `CCCCNc1cc(C)nc(NCc2ccccc2)n1` stands 98.5 µM; under `CN1CCN(c2c(F)cc3c(=O)c(C(=O)O)cn4c3c2SCC4)CC1`, 1.11 µM; under `C=CCNc1ncnc2c1[nH]c1ccc(C)cc12`, 41.7 µM.
Under `c1ccc(-c2cccc(-c3ccccn3)n2)nc1` stands 41.8 µM.
`CCC(=O)N1CCN(c2cc3c(cc2F)c(=O)c(C(=O)O)cn3CC)CC1`: the IC50 was 4.01 µM.
Under `O=c1ccsn1Cc1ccccc1` stands 34.6 µM.
Under `COc1cc(Cc2cnc(N)nc2N)cc(OC)c1OC` stands 0.595 µM; under `CC(=O)OCC1=C(C(=O)O)N2C(=O)[C@@H](NC(=O)Cc3cccs3)[C@H]2SC1`, 10.5 µM.
`CCn1cc(C(=O)NCc2ccc3c(c2)OCO3)c(=O)c2cc(F)c(N3CCN(C)CC3)cc21`: the IC50 is 28.6 µM.
Under `NC1C2CN(c3nc4c(cc3F)c(=O)c(C(=O)O)cn4-c3ccc(F)cc3F)CC12` (centres undefined) stands 0.006 µM.
